Results taken from ChEMBL document CHEMBL3580644, “Synthesis of piperlongumine analogues and discovery of nuclear factor erythroid 2-related factor 2 (Nrf2) activators as potential neuroprotective agents” (J Med Chem, 2015).
The source made the active and inactive calls. The rule behind the calls is not given here.

Tests used:
[1] = Cytotoxicity against rat PC12 cells assessed as reduction in cell viability at 20 uM to 100 uM incubated for 24 hrs by MTT assay; format: cell-based; details: pc-12, 24 h
[2] = system: PC-12; experiment: Cytoprotection activity against H2O2-induced apoptosis in rat PC12 cells assessed as reduction in caspase-3 activation at 10 and 20 uM pre-incubated for 24 hrs before H2O2 exposure for 24 hrs by colorimetric assay; format: functional, cell-based
In short: (§1)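 Lysed in RIPA buffer (pH 7.5), protein by Bradford; caspase-3 measured colorimetrically with Ac-DEVD-pNA substrate, expressed as % of control; mean ± SD, three independent experiments.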

[3] = system: PC-12; experiment: Cytoprotection activity against 6-OHDA-induced apoptosis in rat PC12 cells assessed as reduction in caspase-3 activation at 10 and 20 uM pre-incubated for 24 hrs before 6-OHDA exposure for 24 hrs by colorimetric assay; format: functional, cell-based; in short: as §1
[4] = system: PC-12; experiment: Cytoprotection activity against H2O2-induced oxidative stress in rat PC12 cells assessed as reduction in ROS generation at 10 and 20 uM pre-incubated for 24 hrs before H2O2 exposure for 5 hrs by DCFH-DA dye based fluorescent microscopy; format: functional, cell-based
[5] = Antioxidant activity assessed as ABTS radical scavenging activity at 20 uM incubated for 30 mins by spectrophotometry; format: physicochemical; details: 0.5 h
[6] = system: PC-12; experiment: Induction of antioxidant defense system in rat PC12 cells assessed as increase in GSH level incubated for 24 hrs; format: functional, cell-based
In short: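 Total glutathione: cells extracted in KPE buffer (0.1% Triton X-100, 0.6% sulfosalicylic acid, 5 mM EDTA, 0.1 M PBS pH 7.5), sonicated on ice, centrifuged 3000 g 4 min at 4 °C; supernatant assayed enzymatically. PC12 cells 1×10^6 in 60-mm dishes, compound 24 h; stress lines add 500 μM H2O2 or 200 μM 6-OHDA 12 h.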

[7] = system: PC-12; experiment: Induction of antioxidant genes expression in rat PC12 cells assessed as increase in TrxR1 activity at 10 and 20 uM incubated for 20 hrs by TRFS-green dye based fluorescent microscopy; format: functional, cell-based
In short: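 PC12 cells 2×10^5/well, 24 h, then compound 20 h; TRFS-green added to 10 μM final and incubated 4 h at 37 °C in the dark; green fluorescence intensity imaged by fluorescence microscopy as relative cellular TrxR activity.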

[8] = target: T1, Nuclear factor erythroid 2-related factor 2 (Rattus norvegicus) (UniProt O54968); experiment: Induction of Nrf2-mediated antioxidant genes expression in rat PC12 cells assessed as increase in TrxR1 protein expression at 10 and 20 uM incubated for 20 hrs by Western blotting method; format: cell-based; details: PC-12
T1 sequence (whole entry): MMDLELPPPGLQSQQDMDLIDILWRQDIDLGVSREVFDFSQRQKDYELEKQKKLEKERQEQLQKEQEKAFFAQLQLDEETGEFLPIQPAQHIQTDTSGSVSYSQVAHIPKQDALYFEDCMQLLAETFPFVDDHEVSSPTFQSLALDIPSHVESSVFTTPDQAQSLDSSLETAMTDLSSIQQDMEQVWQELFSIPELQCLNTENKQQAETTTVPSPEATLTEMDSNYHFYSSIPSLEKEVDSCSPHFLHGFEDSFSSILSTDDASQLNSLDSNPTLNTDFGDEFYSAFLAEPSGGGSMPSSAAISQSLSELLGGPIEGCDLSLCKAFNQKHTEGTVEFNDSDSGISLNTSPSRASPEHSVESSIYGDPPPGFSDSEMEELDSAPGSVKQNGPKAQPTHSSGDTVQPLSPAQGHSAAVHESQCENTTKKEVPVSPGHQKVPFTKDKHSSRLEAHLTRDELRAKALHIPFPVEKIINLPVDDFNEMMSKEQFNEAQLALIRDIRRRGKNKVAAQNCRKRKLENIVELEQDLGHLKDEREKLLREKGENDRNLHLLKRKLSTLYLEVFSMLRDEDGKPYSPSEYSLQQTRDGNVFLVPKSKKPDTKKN

[9] = system: PC-12; experiment: Reduction in cytosolic Nrf2 protein level in rat PC12 cells at 20 uM incubated for 2 to 8 hrs by Western blotting method; format: functional, cell-based
In short: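 Seeded at 1×10^6 cells per 60-mm dish for 24 h, PC12 cells were treated with 20 μM compound for 0, 2, 4 and 8 h. Whole-cell, cytosolic and nuclear protein extracts were then prepared and Nrf2 probed by Western blot.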

[10] = target: T1, Nuclear factor erythroid 2-related factor 2 (Rattus norvegicus); experiment: Induction of Nrf2 nuclear translocation in rat PC12 cells at 20 uM incubated for 2 to 8 hrs by Western blotting method; format: cell-based; details: PC-12
In short: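 PC12 cells (1×10^6) in 60-mm dishes, 24 h, then 20 μM compound for 0, 2, 4 and 8 h; nuclear, cytosolic and whole-cell extracts prepared; Nrf2 detected by Western blot.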

[11] = system: PC-12; experiment: Cytoprotection activity against H2O2-induced cytotoxicity in rat PC12 cells assessed as cell viability at 10 and 20 uM pre-incubated for 24 hrs before H2O2 exposure for 12 hrs in presence of non-trageting shRNA by MTT assay; format: functional, cell-based

| Activity [5] | Activity [8] | Activity [10] | Structure (SMILES) | Activity [1] | Activity [2] | Activity [3] | Activity [4] | Activity [6] | Activity [7] | Activity [9] | Activity [11] |
| --- | --- | --- | --- | --- | --- | --- | --- | --- | --- | --- | --- |
| Not Active | Active | Active | COc1cc(/C=C/C(=O)N2CCCCC2=O)cc(OC)c1OC | Non-toxic | Dose-dependent effect | Dose-dependent effect | Dose-dependent effect | Active | Active | Active | Active |
| Not Active | Active | Active | COc1ccc(/C=C/C(=O)N2CCCC2=O)cc1 | Non-toxic | Dose-dependent effect | Dose-dependent effect | Dose-dependent effect | Active | Active | Active | Active |
